From ChEMBL document CHEMBL3259728, “Design, synthesis and biological evaluation of some novel substituted quinazolines as antitumor agents” (2014)

What was measured:
Type in all cases: functional
[1] = Growth inhibition of human RXF393 cells assessed as cell growth at 10^-6 M after 48 hrs by SRB assay; conditions: RXF 393, 48 h, read-out: Activity
[2] = Growth inhibition of human BT549 cells assessed as cell growth at 10^-7 M after 48 hrs by SRB assay; conditions: BT-549, 48 h, read-out: Activity
Outline: (§1)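 Five-dose NCI panel protocol. Each dose (10^-4 to 10^-8 M, 10-fold steps) was given as 48 h continuous exposure, and protein was measured by SRB staining. Percentage growth at each level is [(Ti−Tz)/(C−Tz)]×100, where Tz is time-zero absorbance and C is untreated control.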

[3] = test system: SNB-19; assay: Growth inhibition of human SNB19 cells assessed as cell growth at 10^-8 M after 48 hrs by SRB assay; conditions: SNB-19, 48 h, read-out: Activity
[4] = Growth inhibition of human HOP92 cells assessed as cell growth at 10^-7 M after 48 hrs by SRB assay; conditions: HOP-92, 48 h, read-out: Activity
[5] = test system: MDA-MB-468; assay: Cytotoxicity against human MDA-MB-468 cells after 48 hrs by SRB assay; conditions: MDA-MB-468, 48 h
Outline: (§2)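 NCI 60-cell-line panel of human tumour lines from nine cancer types. Continuous 48 h exposure at five 10-fold dilutions from 10^-4 to 10^-8 M, with 5-FU as positive control. SRB protein stain read spectrophotometrically at time zero, untreated control and each concentration. GI50, TGI and LC50 were derived from the [(Ti−Tz)/(C−Tz)]×100 growth relations, and out-of-range values are given as > or < the tested limits.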

[6] = test system: SK-MEL-28; assay: Cytotoxicity against human SK-MEL-28 cells after 48 hrs by SRB assay; conditions: SK-MEL-28, 48 h; outline: as §2
[7] = test system: 786-0; assay: Growth inhibition of human 786-0 cells assessed as cell growth at 10^-6 M after 48 hrs by SRB assay; conditions: 786-0, 48 h, read-out: Activity; outline: as §1
[8] = test system: SW-620; assay: Growth inhibition of human SW620 cells assessed as cell growth at 10^-5 M after 48 hrs by SRB assay; conditions: SW-620, 48 h, read-out: Activity
[9] = test system: RPMI-8226; assay: Growth inhibition of human RPMI8226 cells assessed as cell growth at 10^-5 M after 48 hrs by SRB assay; conditions: RPMI-8226, 48 h, read-out: Activity
[10] = test system: SK-MEL-28; assay: Growth inhibition of human SK-MEL-28 cells assessed as cell growth at 10^-4 M after 48 hrs by SRB assay; conditions: SK-MEL-28, 48 h, read-out: Activity
[11] = test system: DU-145; assay: Growth inhibition of human DU145 cells assessed as cell growth at 10^-5 M after 48 hrs by SRB assay; conditions: DU-145, 48 h, read-out: Activity; outline: as §1
[12] = test system: SF-295; assay: Cytotoxicity against human SF295 cells after 48 hrs by SRB assay; conditions: SF-295, 48 h; outline: as §2
[13] = test system: CAKI-1; assay: Growth inhibition of human CAKI-1 cells assessed as cell growth at 10^-7 M after 48 hrs by SRB assay; conditions: CAKI-1, 48 h, read-out: Activity; outline: as §1
[14] = Growth inhibition of human EKVX cells assessed as cell growth at 10^-5 M after 48 hrs by SRB assay; conditions: read-out: Activity
[15] = test system: DU-145; assay: Growth inhibition of human DU145 cells assessed as cell growth at 10^-7 M after 48 hrs by SRB assay; conditions: DU-145, 48 h, read-out: Activity
[16] = test system: KM12; assay: Growth inhibition of human KM12 cells assessed as cell growth at 10^-8 M after 48 hrs by SRB assay; conditions: KM12, 48 h, read-out: Activity
[17] = test system: MCF7; assay: Cytotoxicity against human MCF7 cells after 48 hrs by SRB assay; conditions: MCF7, 48 h; outline: as §2
[18] = test system: A498; assay: Growth inhibition of human A498 cells assessed as cell growth at 10^-4 M after 48 hrs by SRB assay; conditions: A498, 48 h, read-out: Activity; outline: as §1
[19] = test system: SW-620; assay: Cytotoxicity against human SW620 cells after 48 hrs by SRB assay; conditions: SW-620, 48 h; outline: as §2
[20] = Growth inhibition of human LOXIMVI cells assessed as cell growth at 10^-6 M after 48 hrs by SRB assay; conditions: LOX IMVI, read-out: Activity
[21] = test system: CCRF-CEM; assay: Growth inhibition of human CCRF-CEM cells assessed as cell growth at 10^-8 M after 48 hrs by SRB assay; conditions: read-out: Activity; outline: as §1
[22] = test system: NCI-H460; assay: Growth inhibition of human NCI-H460 cells assessed as cell growth at 10^-5 M after 48 hrs by SRB assay; conditions: NCI-H460, 48 h, read-out: Activity
[23] = Growth inhibition of human OVCAR8 cells assessed as cell growth at 10^-4 M after 48 hrs by SRB assay; conditions: OVCAR-8, 48 h, read-out: Activity
[24] = test system: SN12C; assay: Growth inhibition of human SN12C cells assessed as cell growth at 10^-4 M after 48 hrs by SRB assay; conditions: read-out: Activity
[25] = test system: KM12; assay: Growth inhibition of human KM12 cells assessed as cell growth at 10^-5 M after 48 hrs by SRB assay; conditions: KM12, 48 h, read-out: Activity
[26] = Growth inhibition of human SF539 cells assessed as cell growth at 10^-8 M after 48 hrs by SRB assay; conditions: SF-539, 48 h, read-out: Activity
[27] = test system: HOP-62; assay: Growth inhibition of human HOP62 cells assessed as cell growth at 10^-8 M after 48 hrs by SRB assay; conditions: HOP-62, 48 h, read-out: Activity
[28] = test system: CCRF-CEM; assay: Growth inhibition of human CCRF-CEM cells assessed as cell growth at 10^-4 M after 48 hrs by SRB assay; conditions: read-out: Activity; outline: as §1
[29] = test system: M14; assay: Cytotoxicity against human M14 cells after 48 hrs by SRB assay; conditions: M14, 48 h; outline: as §2
[30] = read-out: LC50 (the source's name)
[31] = read-out: pLC50 (the source's name) (converted)

## Cc1ccc(-c2nc3ccc(Cl)cc3c(=O)n2/N=C/c2ccccc2)cc1
[1]
  growth at 1 µM: 90%
[2]
  growth at 0.1 µM: 94%
[3]
  growth at 0.01 µM: 96%
[4]
  growth at 0.1 µM: 89%
[5]; read-out: GI50
  GI50: 57.6 µM
[5]; read-out: LC50
  LC50: > 100 µM
[5]; read-out: TGI
  TGI: > 100 µM
[5]; read-out: pGI50 (converted)
  GI50: 57.5 µM
[5]; read-out: pLC50 (converted)
  LC50: > 100 µM
[5]; read-out: pTGI
  TGI: > 100 µM
[6]; read-out: GI50
  GI50: 20.6 µM
[6]; [30]
  CC50: > 100 µM
[6]; read-out: TGI
  TGI: > 100 µM
[6]; read-out: pGI50 (converted)
  GI50: 20.4 µM
[6]; [31]
  CC50: > 100 µM
[6]; read-out: pTGI
  TGI: > 100 µM
[7]
  growth at 1 µM: 90%
[8]
  growth at 10 µM: 67%
[9]
  growth at 10 µM: 72%
[10]
  growth at 100 µM: 27%
[11]
  growth at 10 µM: 55%
[12]; read-out: GI50
  GI50: 4.73 µM
[12]; [30]
  CC50: > 100 µM
[12]; read-out: TGI
  TGI: > 100 µM
[12]; read-out: pGI50 (converted)
  GI50: 4.79 µM
[12]; [31]
  CC50: > 100 µM
[12]; read-out: pTGI
  TGI: > 100 µM
[13]
  growth at 0.1 µM: 76%
[14]
  growth at 10 µM: 34%
[15]
  growth at 0.1 µM: 98%
[16]
  growth at 0.01 µM: 95%
[17]; read-out: GI50
  GI50: 26.9 µM
[17]; [30]
  CC50: > 100 µM
[17]; read-out: TGI
  TGI: > 100 µM
[17]; read-out: pGI50 (converted)
  GI50: 26.9 µM
[17]; [31]
  CC50: > 100 µM
[17]; read-out: pTGI
  TGI: > 100 µM
[18]
  growth at 100 µM: 17%
[19]; read-out: GI50
  GI50: > 100 µM
[19]; [30]
  CC50: > 100 µM
[19]; read-out: TGI
  TGI: > 100 µM
[19]; read-out: pGI50 (converted)
  GI50: > 100 µM
[19]; [31]
  CC50: > 100 µM
[19]; read-out: pTGI
  TGI: > 100 µM
[20]
  growth at 1 µM: 89%
[21]
  growth at 0.01 µM: 98%
[22]
  growth at 10 µM: 23%
[23]
  growth at 100 µM: 27%
[24]
  growth at 100 µM: 42%
[25]
  growth at 10 µM: 74%
[26]
  growth at 0.01 µM: 90%
[27]
  growth at 0.01 µM: 97%
[28]
  growth at 100 µM: 57%
[29]; read-out: GI50
  GI50: 56.2 µM
[29]; [30]
  CC50: > 100 µM
[29]; read-out: TGI
  TGI: > 100 µM
[29]; read-out: pGI50 (converted)
  GI50: 56.2 µM
[29]; [31]
  CC50: > 100 µM
[29]; read-out: pTGI
  TGI: > 100 µM
